B1: tRNA (parent)
chain: GUUCCGUUGGCGUAAUGGUAACGCGUCUCCCUCCUAAGGAGAAGACUGCGGGUUCGAGUCCCGUACGGAACG

Fewer inactive variants are shown than the library holds. Where only a bound is given, the exact number is not on record here.

In this data set the parent is B1. In words: yeast fitness relative to wild type (ratio to wild type); higher = fitter; tRNA-Arg(CCU), competitive growth, 37 C, YPD. The method in brief: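 For this measurement, the tRNA-Arg(CCU) gene was varied by chemical synthesis at a 3% per-site mutation rate across 69 sites, and each variant was placed at the native genomic locus in Saccharomyces cerevisiae. The pooled strains went through a 24-hour competition in YPD at 37°C in six parallel replicates, with amplicons from start and end populations read by 100-nucleotide paired-end sequencing. Darwinian fitness relative to wild type followed from the change in each genotype's frequency. Genotypes needed ≥ 100 starting reads, and estimates < 0.5 were set to 0.5.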
As for G12C U19C, the yeast fitness was 0.66.

On to G10C C22G C29A C46U A65C, for which the yeast fitness stood at 0.538. In the case of U7A A37G A43G U53A G58C C66G it was not above 0.5; in that of C29U C49A, 0.592; in that of A36G G56A A69U, 0.718. For A43U C46A A65C, the yeast fitness was determined as 0.688. Regarding C4U A37C G41C, the yeast fitness came to 0.577. Turning to A15G A20C C34U U59G, the yeast fitness came to 0.705. In the case of A20G A43U it was 1.03; in that of A15G A36C G67C, not above 0.5; in that of U47C G52A, 0.724. The value for C11A C24G C49U was 0.588; that for U8G G17A C31A C66U was not above 0.5.

Regarding A20G G38C C46U G63U, the yeast fitness was not above 0.5. The value for U3C U16G C29U C46U G67C A69U was not above 0.5; that for C22U C30G C49U was not above 0.5; that for U3C G41A A65C was 0.51. The value for C31G A45U G58U C62U was not above 0.5. On to C11A C27G C30G G44C, for which the yeast fitness came out at 0.538. With C31G G58A C61A, the yeast fitness turned out to be 0.708.

As to C55A G68C, the yeast fitness was 0.674. The value for C30U C46A A70C was 0.82. The value for A14G C22U C24U A65C was not above 0.5; that for A14U U26C A57U was not above 0.5. In the case of U3C C5U G39C it was 0.57; in that of A37C C49U, 0.848. As to A42G U47G G68U, the yeast fitness was not above 0.5. G12A G52A G68A: the yeast fitness was not above 0.5. In the case of C55G U59A A70G it was 0.731; in that of C22U A36G G51C A65C, 0.6; in that of A45C G56A, 0.977. In the case of C11G U35C A43C G52C U54A it was 0.644; in that of C5A C11G A21U C62U, not above 0.5. As for G9C A15U U16C A36U, the yeast fitness is not above 0.5.

Consider C22G G44C A70C, for which the yeast fitness came to 0.553. In the case of C4U C30A C61A A70U it was 0.536; in that of A21C C34U A36U G38C C49U, not above 0.5.

A15U C24U C27U: the yeast fitness was not above 0.5. As to A43G G50C, the yeast fitness was found to be 0.728. In the case of C11A C31A G38U G44C A65G it was not above 0.5; in that of U19C A37G G58C C61U U64C, not above 0.5; in that of C4U C11G C29A U54A U59G, not above 0.5. In the case of C46U A65U A69U it was 0.737; in that of C62G A65U, 0.75. In the case of G12A C24U C61A G67A it was not above 0.5; in that of C11G A15U G58U C66A A70C, not above 0.5. With G12A G25A A70C, the yeast fitness was determined as 0.76.

As to C30A A40C A43G C49G G63C, the yeast fitness was not above 0.5.

In the case of U16A U54C, the yeast fitness was determined as 0.849. Turning to U8A C31U A69C, the yeast fitness was 0.557. With C5G G12A A43G, the yeast fitness was 0.536. For the variant U3A C27G C31U C33U A42C G58C, the yeast fitness is not above 0.5.

As for C4G C5A U19A C24G C29G C66U, the yeast fitness was not above 0.5. C22A C24G A69U: the yeast fitness is not above 0.5. With U8C A21G U28C, the yeast fitness stood at 0.637. In the case of C31A C33G A42C G48A U54A it was not above 0.5.

As to C4A G6A G50A, the yeast fitness is not above 0.5. In the case of C4G G56A it was 0.927; in that of C11G G12A C60U A70G, not above 0.5.

C4A G17A G51C: the yeast fitness is not above 0.5.

Take A15U A20C A43C G51A G56C: the yeast fitness is not above 0.5. G9A A14U A21C: the yeast fitness worked out at 0.577.

As to C11U A21G U59A C62G, the yeast fitness came to 0.502. The value for G25A A36U C46G C62A A69C was not above 0.5; that for G12A U13A A65C was not above 0.5; that for U3A C5U C33G was 0.639. The value for C30U U54G U59G was 0.655; that for G10A G18A was not above 0.5.

Consider C4U A40G A43U C55G, for which the yeast fitness is 0.584. In the case of G6C A37G A43C C62U it was not above 0.5; in that of U3C U8A A15C, not above 0.5; in that of C24G C29G C33A G48A C55G G68C, not above 0.5. For the variant C11G C60G A65C, the yeast fitness was not above 0.5.

For the variant U8A G12A C62U, the yeast fitness is not above 0.5. On to C4A C5G C24U G25A A57U, for which the yeast fitness was not above 0.5. Take U13C A43U A70G: the yeast fitness was 0.966.

On to U28G G44C G48C, for which the yeast fitness stood at 0.556.

G12A U19C: the yeast fitness was 0.982. With C49G G63C G68C, the yeast fitness is not above 0.5. For C29A C34U G48C A57U, the yeast fitness was not above 0.5. Turning to U3A A14C A42C U47C, the yeast fitness was not above 0.5. Take A40G G63A G67A: the yeast fitness was not above 0.5. Regarding C5U C24U G52U C55A, the yeast fitness is not above 0.5. In the case of C33G A42G G52A it was not above 0.5; in that of U8G A42U A43C, 0.51.

Consider A15U A42C G48A G50C, for which the yeast fitness was not above 0.5. The value for G9C G38A was 0.624; that for C55G C61U was 0.743; that for G10C A20U A57U was not above 0.5. In the case of C24G A70G it was 0.564; in that of C22U U28G A45G A65G, not above 0.5.

Consider C5G G17C G23C, for which the yeast fitness was not above 0.5. The value for C5U G6A C66U was 0.975. Turning to U26A G58C C62U, the yeast fitness was 0.659. For the variant C5A C34A C46U A57G, the yeast fitness is not above 0.5.

Turning to U16A C30U A45G, the yeast fitness is not above 0.5.

In the case of G6C C22A U28A U53G, the yeast fitness was not above 0.5. The value for U2G C55U C62G C66A was 0.577. As for A21U C34G G56A, the yeast fitness was not above 0.5. The value for G25A C31U U64A was 0.642. In the case of A15G U35A G48A A57G C62G, the yeast fitness was not above 0.5. Turning to A14G C33U G63A, the yeast fitness was found to be 0.614. G25A C29A C46G G51A: the yeast fitness was not above 0.5. As for C33U C49A G63C, the yeast fitness is not above 0.5. In the case of C27A G52C it was 0.562; in that of U3C C11A C24U A42G G63A, not above 0.5; in that of C5G U7C G23A, not above 0.5. For the variant U2G A45C, the yeast fitness worked out at 0.766. The value for C11U G18C A40C G63A was not above 0.5; that for A14G U32A was 0.554; that for U53A U59A was 0.664. In the case of C27U A37U G67A it was not above 0.5. The value for C4A C46U C55U was not above 0.5. C22A G23C C34U A36G A40U G67A: the yeast fitness was not above 0.5. The value for A20G C24U G25A U35A C60U A70G was 0.655; that for G12C C34A G58C A65U A69C was not above 0.5. Take U3A C11U: the yeast fitness stood at 0.808. As to G25C G48A C60G, the yeast fitness is not above 0.5.

With A43U G56C C61A, the yeast fitness was not above 0.5.

As for C5A G23C A65G, the yeast fitness was found to be 0.532.

For the variant C4A C29A, the yeast fitness was found to be 0.637. In the case of A43U C66A it was 0.619; in that of A21C G39A A65C, not above 0.5. For the variant C27G A37G U64A, the yeast fitness was not above 0.5. Regarding C5U C29A C31A U54A, the yeast fitness was not above 0.5. In the case of A21U G23A A37U it was not above 0.5; in that of U47C A65C C66G, not above 0.5; in that of C24G C55G C62U, not above 0.5. The value for U3A C22U C24A C27U A43C was 0.522.

With C55G A65C G67A, the yeast fitness is not above 0.5. Turning to C5A G12C, the yeast fitness was 0.746. Regarding C29A C33G, the yeast fitness was 0.616. The value for U2A G48C was 0.92; that for C11G U19C A40G C66G A69U was not above 0.5.

Turning to C5U G6A, the yeast fitness came out at 0.884. In the case of G10A A20C G38A G41A U47A it was not above 0.5; in that of U3C G41A U53G U59A C62G, not above 0.5.

Take C5A U8G C27U A45G U53C: the yeast fitness is not above 0.5. As for U19A A57G, the yeast fitness came to 0.931. Take C27G C61U: the yeast fitness is 0.594. The value for U16G C29G C46U G51C C55G was not above 0.5; that for U3G U13C C33G was not above 0.5; that for C11A C46G A65G was not above 0.5. For the variant U54C G58A, the yeast fitness is 0.834. Consider A14G C24U G56A, for which the yeast fitness was found to be 0.813. Take U26A C31A A45U: the yeast fitness came out at 0.563.

Take A36C A40G G58C C60A: the yeast fitness is 0.537. With C5G C34G C49U C55U, the yeast fitness was not above 0.5.

With G17A G25C A40U, the yeast fitness stood at 0.574. For A14G C30U G39A C60G, the yeast fitness is not above 0.5. As to G17A C49U, the yeast fitness was determined as 0.892.

With U13C C29G A65U A70U, the yeast fitness came out at 0.588. For the variant A40G G48C C61G A65U, the yeast fitness was not above 0.5. The value for C27U C31A U53A was not above 0.5; that for U3G A43U U54A A57C was 0.588; that for C49A C60G A70C was not above 0.5. The value for C4G U7G G12C A20U A70U was not above 0.5. The value for A45U G52A A70U was 0.574; that for G48C C61U was 0.733; that for C27A G67A was 0.807. As to G9A C29U U59A, the yeast fitness turned out to be 0.561.

On to C11U A15U C46U, for which the yeast fitness came out at 0.741. In the case of C4U C5G C29G C31G A37U C66A, the yeast fitness was not above 0.5.

U19C C31U C33G G41A C49G U54C U59C G63A: the yeast fitness was not above 0.5. As for G23C C34U U47A G58C G67U, the yeast fitness was determined as 0.533.

With C4A U13A G58C A69U, the yeast fitness came to 0.655. In the case of U28C G39A A40U A42G it was not above 0.5.

Values taken from the RNAGym collection of RNA variant scans (doi:10.1126/science.aae0568).
